For data set [1], the system named is Rattus norvegicus. The experiment in a line: Effect on renal excretion in Wistar rat assessed as glomerular filtration rate at 8 mg/kg/hr, iv (RVb=1.47 %). In kind it is functional, Kidney. The procedure, abridged: (§1)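 Anaesthetized (pentobarbital 30 mg/kg ip) male Wistar rats (~345 g), 10 per group, were studied over a 30-min control period then a 30-min stevioside priming-plus-iv infusion period. Ringer's containing 2% PAH and 10% inulin was infused at 0.03 ml/min. Urine flow from timed bladder collection was expressed as percent of GFR, with GFR taken as inulin clearance (anthrone assay).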

Data set [2] deals with Rattus norvegicus. The experiment in a line: Effect on renal excretion in Wistar rat assessed as inulin clearance at 8 mg/kg/hr, iv administered 30 mins after inulin infusion (RVb=6.33 ml/min/kg). In kind it is functional, Kidney.
Data set [3] deals with Rattus norvegicus. The experiment in a line: Effect on renal excretion in Wistar rat assessed as p-aminohippuric acid clearance at 4 mg/kg/hr, iv administered 30 mins after p-aminohippuric acid infusion (RVb=12.88 ml/min/kg). In kind it is functional, Kidney. The procedure, abridged:
(§2)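 Pentobarbital-anaesthetized (30 mg/kg ip) male Wistar rats (~345 g), 10 per dose group, received a priming dose then a sustained jugular infusion of Ringer's with 2% PAH and 10% inulin at 0.03 ml/min. Clearance was measured over a 30-min control period, then a 30-min iv stevioside priming-plus-infusion period. PAH in carotid plasma and timed bladder urine was measured colorimetrically.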

Data set [4] deals with Rattus norvegicus. The experiment in a line: Effect on renal excretion in Wistar rat assessed as glucose clearance at 4 mg/kg/hr, iv (RVb=0 ml/min/kg). In kind it is functional, Kidney. The procedure, abridged:
(§3)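 Male Wistar rats (~345 g, fed, water ad lib) under ip sodium pentobarbital (30 mg/kg) on a heated table, tracheostomized. Stevioside (3% in isotonic Ringer's) was given as a priming dose plus sustained iv infusion via jugular vein. There were two 30-min periods, control then stevioside, with 10 rats per dose group. Carotid blood and timed bladder urine were collected.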

The subject of data set [5] is Rattus norvegicus. The experiment in a line: Effect on renal excretion in Wistar rat assessed as glucose clearance at 8 mg/kg/hr, iv (RVb=0 ml/min/kg). It counts as functional, Kidney. An outline of the steps:
as §3

Data set [6] concerns Rattus norvegicus. The experiment in a line: Effect on renal excretion in Wistar rat assessed as inulin clearance at 12 mg/kg/hr, iv administered 30 mins after inulin infusion (RVb=5.69 ml/min/kg). In kind it is functional, Kidney.
Data set [7] deals with Rattus norvegicus. The experiment in a line: Effect on renal excretion in Wistar rat assessed as glomerular filtration rate at 4 mg/kg/hr, iv (RVb=1.39 %). It counts as functional, Kidney. The following applies: in the assay text read “16 mg/kg/hr” for “4 mg/kg/hr”. An outline of the steps: as §1
A short description of data set [8]: Clearance in Wistar rat at 16 mg/kg/hr, iv. In kind it is ADME, organism-based. More on the design: route intravenous. The following applies: in vivo. The procedure, abridged:
as §3

Data set [9] deals with Rattus norvegicus. In words: Effect on renal excretion in Wistar rat assessed as fractional sodium excretion at 4 mg/kg/hr, iv (RVb=0.61 %). It counts as functional, Kidney.
The test system of data set [10] is Rattus norvegicus. In words: Effect on renal excretion in Wistar rat assessed as glomerular filtration rate at 12 mg/kg/hr, iv (RVb=1.87 %). In kind it is functional, Kidney. The procedure, abridged:
as §1

A short description of data set [11]: Clearance in Wistar rat at 8 mg/kg/hr, iv. In kind it is ADME, organism-based. Details: route intravenous. The following applies: in vivo. An outline of the steps:
as §3

Data set [12] concerns Rattus norvegicus. The experiment in a line: Effect on renal excretion in Wistar rat assessed as p-aminohippuric acid clearance at 12 mg/kg/hr, iv administered 30 mins after p-aminohippuric acid infusion (RVb=15.38 ml/min/kg). It counts as functional, Kidney. An outline of the steps:
as §2

Data set [13] relates to Rattus norvegicus. In words: Effect on renal excretion in Wistar rat assessed as fractional sodium excretion at 12 mg/kg/hr, iv (RVb=0.70 %). It counts as functional, Kidney.
In data set [14] the test system is Rattus norvegicus. In words: Effect on renal excretion in Wistar rat assessed as inulin clearance at 16 mg/kg/hr, iv administered 30 mins after inulin infusion (RVb=6.29 ml/min/kg). It counts as functional, Kidney.
Data set [15] concerns Rattus norvegicus. In words: Effect on renal excretion in Wistar rat assessed as p-aminohippuric acid clearance at 16 mg/kg/hr, iv administered 30 mins after p-aminohippuric acid infusion (RVb=16.70 ml/min/kg). In kind it is functional, Kidney. The procedure, abridged:
as §2

For data set [16], the system named is Rattus norvegicus. The experiment in a line: Effect on renal excretion in Wistar rat assessed as fractional sodium excretion at 16 mg/kg/hr, iv (RVb=0.60 %). In kind it is functional, Kidney.
Data set [17] has as its system Rattus norvegicus. In words: Effect on renal excretion in Wistar rat assessed as fractional sodium excretion at 8 mg/kg/hr, iv (RVb=0.58 %). In kind it is functional, Kidney.
In data set [18] the test system is Rattus norvegicus. In words: Effect on renal excretion in Wistar rat assessed as p-aminohippuric acid clearance at 8 mg/kg/hr, iv administered 30 mins after p-aminohippuric acid infusion (RVb=15.60 ml/min/kg). It counts as functional, Kidney. The procedure, abridged: as §2
Data set [19] is described as follows: Clearance in Wistar rat at 12 mg/kg/hr, iv. It counts as ADME, organism-based. Details: route intravenous. Particulars: in vivo. The procedure, abridged:
as §3

The subject of data set [20] is Rattus norvegicus. The experiment in a line: Effect on renal excretion in Wistar rat assessed as inulin clearance at 4 mg/kg/hr, iv administered 30 mins after inulin infusion (RVb=6.66 ml/min/kg). It counts as functional, Kidney.
Data set [21] is described as follows: Clearance in Wistar rat at 4 mg/kg/hr, iv. It counts as ADME, organism-based. Details: route intravenous. The following applies: in vivo. An outline of the steps:
as §3

For data set [22], the system named is Rattus norvegicus. In words: Effect on renal excretion in Wistar rat assessed as glucose clearance at 12 mg/kg/hr, iv (RVb=0 ml/min/kg). In kind it is functional, Kidney. An outline of the steps: as §3
Data set [23] concerns Rattus norvegicus. The experiment in a line: Effect on renal excretion in Wistar rat assessed as glucose clearance at 16 mg/kg/hr, iv (RVb=0 ml/min/kg). It counts as functional, Kidney. The procedure, abridged: as §3
For data set [24], the system named is Rattus norvegicus. In words: Effect on renal excretion in Wistar rat assessed as glomerular filtration rate at 4 mg/kg/hr, iv (RVb=1.41 %). It counts as functional, Kidney. An outline of the steps: as §1

As to `C=C1C[C@@]23CC[C@H]4[C@@](C)(CCC[C@@]4(C)C(=O)O[C@@H]4O[C@H](CO)[C@@H](O)[C@H](O)[C@H]4O)[C@@H]2CC[C@]1(O[C@@H]1O[C@H](CO)[C@@H](O)[C@H](O)[C@H]1O[C@@H]1O[C@H](CO)[C@@H](O)[C@H](O)[C@H]1O)C3` [STEVIOSIDE], the Activity in the data set with Rattus norvegicus [1] worked out at 2.19%; with Rattus norvegicus [2], 6.51 mL/min/kg; in the data set on Rattus norvegicus [3] it was 12.7 mL/min/kg; with Rattus norvegicus [4], 0 mL/min/kg; in the data set on Rattus norvegicus [5], 1.33 mL/min/kg; in the data set on Rattus norvegicus [6] it was 5.92 mL/min/kg. In addition, the Activity with Rattus norvegicus [7] is 2.36%; in the data set on Rattus norvegicus [9], 0.79%; in the data set with Rattus norvegicus [10], 2.67%; in the data set with Rattus norvegicus [12], 28.3 mL/min/kg; with Rattus norvegicus [13], 1.53%; with Rattus norvegicus [14], 6.3 mL/min/kg. In addition, the Activity in the data set with Rattus norvegicus [15] was 33.4 mL/min/kg; in the data set with Rattus norvegicus [16], 1.55%; in the data set with Rattus norvegicus [17], 1.12%; in the data set on Rattus norvegicus [18] it was 19.2 mL/min/kg; in the data set with Rattus norvegicus [20], 6.02 mL/min/kg; in the data set on Rattus norvegicus [22] it was 1.84 mL/min/kg. For the same molecule, the Activity in the data set on Rattus norvegicus [23] came to 2.38 mL/min/kg; in the data set on Rattus norvegicus [24], 1.56%. Also, the clearance – broadly, a measure of how efficiently the substance is removed, as volume per time – was 12.5 mL/min/kg in data set [8], 9.63 mL/min/kg in [11], 10.2 mL/min/kg in [19] and 7.21 mL/min/kg in [21].

Values taken from ChEMBL document CHEMBL1159032, “Renal excretion of stevioside in rats” (J Nat Prod, 1992).
